Results as given in ChEMBL document CHEMBL1122280, “Analogues of hycanthone and lucanthone as antitumor agents” (1983).

Legend:
[1] = system: P388; experiment: In vivo antitumor activity against P-388 lymphocytic leukemia in mice treated with a dose of 200 mg/kg; assay type: functional, Mus musculus
In short: (§1)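 Mice bearing P-388 leukemia were dosed once daily for 5 days, or once daily for 9 days for the two reference parent drugs. Activity is expressed as a T/C value.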

[2] = system: P388; experiment: In vivo antitumor activity against P-388 lymphocytic leukemia in mice treated with a dose of 50 mg/kg; assay type: functional, Mus musculus; in short: as §1
[3] = system: P388; experiment: In vivo antitumor activity against P-388 lymphocytic leukemia in mice treated with a dose of 100 mg/kg; assay type: functional, Mus musculus; in short: as §1
[4] = system: P388; experiment: In vivo antitumor activity against P-388 lymphocytic leukemia in mice treated with a dose of 60 mg/kg; assay type: functional, Mus musculus; in short: as §1
[5] = system: P388; experiment: In vivo antitumor activity against P-388 lymphocytic leukemia in mice treated with a dose of 12.5 mg/kg; assay type: functional, Mus musculus; in short: as §1
[6] = system: P388; experiment: In vivo antitumor activity against P-388 lymphocytic leukemia in mice treated with a dose of 25 mg/kg; assay type: functional, Mus musculus; in short: as §1
[7] = system: P388; experiment: In vivo antitumor activity against P-388 lymphocytic leukemia in mice treated with a dose of 75 mg/kg for 2 days; assay type: functional, Mus musculus
In short: (§2)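 P-388 leukemia-bearing mice received the drug on only 2 days, day 1 and day 4 after inoculation. Activity is expressed as a T/C value.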

[8] = system: P388; experiment: In vivo antitumor activity against P-388 lymphocytic leukemia in mice treated with a dose of 9.88 mg/kg for 2 days; assay type: functional, Mus musculus; in short: as §2
[9] = system: P388; experiment: In vivo antitumor activity against P-388 lymphocytic leukemia in mice treated with a dose of 18.75 mg/kg for 2 days; assay type: functional, Mus musculus; in short: as §2
[10] = system: P388; experiment: In vivo antitumor activity against P-388 lymphocytic leukemia in mice treated with a dose of 37.5 mg/kg for 2 days; assay type: functional, Mus musculus; in short: as §2
[11] = system: P388; experiment: In vivo antitumor activity against P-388 lymphocytic leukemia in mice treated with a dose of 100 mg/kg for 2 days; assay type: functional, Mus musculus; settings: in the assay text read “for 5 days” for “for 2 days”
[12] = system: P388; experiment: In vivo antitumor activity against P-388 lymphocytic leukemia in mice treated with a dose of 25 mg/kg for 2 days; assay type: functional, Mus musculus; settings: in the assay text read “for 5 days” for “for 2 days”
[13] = system: P388; experiment: In vivo antitumor activity against P-388 lymphocytic leukemia in mice treated with a dose of 50 mg/kg for 2 days; assay type: functional, Mus musculus; settings: in the assay text read “for 5 days” for “for 2 days”
[14] = system: P388; experiment: In vivo antitumor activity against P-388 lymphocytic leukemia in mice treated with a dose of 200 mg/kg for 5 days

CCN(CC)CCNc1ccc(CO)c2oc3ccc(O)cc3c(=O)c12 was tested, and the T/C [1] was 163, the T/C [2] was 181 and the T/C [3] was 214.
CCN(CC)CCNc1ccc(C)c2sc3ccccc3c(=O)c12 [LUCANTHONE] showed a T/C [3] of 158.
In the case of CCN(CC)CCNc1ccc(CO)c2sc3ccccc3c(=O)c12 [HYCANTHONE], the T/C [4] is reported as 165.
Work on Cc1ccc(NCCN(C)C)c2c(=O)c3cc(O)ccc3oc12 yielded a T/C [5] of 99, a T/C [6] of 106 and a T/C [2] of 108.
With CCN(CC)CCNc1ccc(C)c2oc3ccc(O)cc3c(=O)c12 the T/C [5] was 106, the T/C [6] was 106 and the T/C [2] was 117.
In the case of CN(C)CCNc1ccc(CO)c2oc3ccc(O)cc3c(=O)c12, the T/C [1] is reported as 128 and the T/C [2] is reported as 170.
With CCN(CC)CCNc1ccc(CO)c2sc3ccc(O)cc3c(=O)c12 the T/C [7] was 207, the T/C [8] was 163 and the T/C [9] was 207. It also gave a T/C [10] of 179.
CN(C)CCNc1ccc(CO)c2sc3ccc(O)cc3c(=O)c12 gave a T/C [11] of 194, a T/C [12] of 160 and a T/C [13] of 175. The T/C [14] was 222.
In the case of CN(C)CCNc1ccc(CO)c2sc3ccccc3c(=O)c12, the T/C [6] is reported as 94, the T/C [2] is reported as 114 and the T/C [3] is reported as 150.
